The viability is a read-out of living cells in per cent, often relative to untreated cells. What is called inhibition is the drop in the measured response relative to a control, in per cent.

Assay [1] is described as follows: Her2 expression decrease, cell viability multiplex – SKBR3 breast tumor cells, AlphaScreen, ATP viability, primary screen (AID 461;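 active = Her2 level under about 52% in both replicate screens, with viability over 70% of control, limit read from the data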;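 for Her2 level: lower value means less Her2 protein in the cells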;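 for viability: percent of carrier control wells set as 100% viability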). The conditions noted are these: SKBR3 Her2 protein level, 18-24 h, measured here: SKBR3 viability, ATP luminescence, at 10 µM. A general note: In Alpha technology, singlet oxygen from a donor bead excites a nearby acceptor bead.
The target in assay [2] is Receptor tyrosine-protein kinase erbB-2 (Homo sapiens) (UniProt P04626). Described as above. The note with it: 18-24 h, at 10 µM, stronger effect = lower value.
The nature of assay [3]: reduced viability of SK-BR-3 breast cancer cells – cell-based, 24 h, human, pilot screen (AID 572;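 active = viability at or below 10% of carrier control in both of two separate runs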;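 note: compound exposure lasted between 18 and 24 h rather than exactly 24 h; 100% = carrier-treated control wells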). The note with it: SK-BR-3 viability, CellTiter-Glo luminescence, at 10 µM, stronger effect = lower value. For orientation: ATP-based viability assays read luminescence as a measure of living cells.
Assay [4] in a line: HUVEC growth inhibition – cell-based, human, primary screen (AID 575;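 active = viability at or below 30% in both replicate assays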;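 note: 100% = median of untreated cell wells with 0.1% DMSO on each plate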). The note with it: HUVEC proliferation, CellTiter-Glo luminescence, 72 h; at 10 µM; stronger effect = lower value. In outline:
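Test system: HUVEC primary cells. Quantity: 1250 endothelial cells in each well. Dosing: single-point 10 µM, DMSO 0.1% final. Incubation: 72 h treatment at 37 °C. Measured by: CTG luminescence. Control set: DMSO cell controls and MePR drug controls. Plate: collagen-coated 384-well format.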

Assay [5] is described as follows: H69AR cell proliferation blockers – human, duplicate replicates, primary screen (AID 580).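 Note: 100% = mean luminescence of untreated wells and 0% = no signal.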 The note with it: H69AR lung tumor cells viability, ATP luminescence, 72 h; at 10 µM; stronger effect = lower value.
The nature of assay [6]: MRP1 drug-resistance reversers in H69AR cells – cell-based, doxorubicin co-treatment, pilot screen (AID 601;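 active = viability loss from added drug above about 55%, and viability with drug at most 40%, in both replicates, limit read from the data, passing the limit was not always enough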). The conditions noted are these: CellTiter-Glo, 72 h, at 10 µM; for differential viability (reversal): stronger effect = higher value.
Assay [7] is described as follows: yeast transport mutant growth inhibition pilot in 384-well plates, post-Golgi transport modulator project (AID 636; in the data active = inhibition above about 31%). The conditions noted are these: absorbance 615 nm, about 18 h, stronger effect = higher value.
Assay [8] can be described thus: growth suppression of yeast trafficking mutant, preliminary HTS, modulators of trafficking downstream of Golgi apparatus project, 1536-format plate, OD 615 nm (AID 637; in the data active = inhibition above about 30%). The note with it: yeast transport mutant growth, absorbance 615 nm, 18 h; stronger effect = higher value.
Setting [9] is: H69AR cells + 2 uM doxorubicin, measured here: viability with 2 uM doxorubicin, stronger effect = lower value.
The mark [10] stands for this setting: H69AR cells, compound alone cytotoxicity.

Each structure is given as a SMILES string. Calls of active or inactive are those of the source.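 Rule for the calls, unless noted: active = viability at or under a set limit in both replicates, limit being median viability minus 3 SD (cut at about 48% in these data, passing the limit was not always enough); inconclusive = at or under the limit in just one replicate; inactive = at or above the limit in both replicates.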

Receptor tyrosine-protein kinase erbB-2 (Homo sapiens), sequence (P04626 whole entry, looked up): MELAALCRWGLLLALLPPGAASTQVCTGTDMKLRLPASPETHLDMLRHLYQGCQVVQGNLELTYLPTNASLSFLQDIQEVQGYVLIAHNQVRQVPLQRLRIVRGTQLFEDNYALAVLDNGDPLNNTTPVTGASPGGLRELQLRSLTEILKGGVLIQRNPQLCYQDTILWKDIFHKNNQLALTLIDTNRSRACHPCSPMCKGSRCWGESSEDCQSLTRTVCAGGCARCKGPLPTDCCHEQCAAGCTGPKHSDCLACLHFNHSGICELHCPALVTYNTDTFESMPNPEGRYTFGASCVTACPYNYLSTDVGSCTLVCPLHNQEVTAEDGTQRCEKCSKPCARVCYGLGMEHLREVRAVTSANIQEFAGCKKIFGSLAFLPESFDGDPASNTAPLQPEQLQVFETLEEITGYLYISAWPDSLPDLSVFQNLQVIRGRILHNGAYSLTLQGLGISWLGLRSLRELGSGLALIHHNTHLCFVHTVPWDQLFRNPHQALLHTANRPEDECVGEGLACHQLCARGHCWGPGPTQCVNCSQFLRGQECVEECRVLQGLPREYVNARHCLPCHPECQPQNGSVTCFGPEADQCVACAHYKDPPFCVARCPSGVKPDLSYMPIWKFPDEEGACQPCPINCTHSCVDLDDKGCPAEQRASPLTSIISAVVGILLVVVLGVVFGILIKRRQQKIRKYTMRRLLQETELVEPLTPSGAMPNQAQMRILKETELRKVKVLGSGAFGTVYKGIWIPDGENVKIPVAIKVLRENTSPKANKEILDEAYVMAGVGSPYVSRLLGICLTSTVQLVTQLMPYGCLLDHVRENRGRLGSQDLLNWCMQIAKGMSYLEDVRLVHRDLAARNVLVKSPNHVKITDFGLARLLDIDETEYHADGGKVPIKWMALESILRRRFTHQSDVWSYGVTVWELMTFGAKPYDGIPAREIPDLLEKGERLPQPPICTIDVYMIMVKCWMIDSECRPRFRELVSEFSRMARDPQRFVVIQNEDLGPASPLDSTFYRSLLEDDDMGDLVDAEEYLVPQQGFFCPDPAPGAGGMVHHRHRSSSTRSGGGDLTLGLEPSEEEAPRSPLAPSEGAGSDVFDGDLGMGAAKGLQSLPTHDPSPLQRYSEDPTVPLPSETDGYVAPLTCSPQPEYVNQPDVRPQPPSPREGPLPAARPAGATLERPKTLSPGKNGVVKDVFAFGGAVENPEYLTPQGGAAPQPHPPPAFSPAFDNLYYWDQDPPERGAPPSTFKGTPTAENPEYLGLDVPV

For the molecule `O=C1CC(c2cccs2)CC2=C1C(c1ccccc1)n1ncnc1N2` (stereo not given), the viability was 105% in assay [1]; 105% (inactive) in assay [3]; 100% (inactive) in assay [4]; 93.8% (inactive) in assay [5]; 99.2% in assay [6] (setting [9]); 93.8% in assay [6] (setting [10]). In addition, the Her2 level in assay [2] was 104% (inactive). For the same molecule, in assay [6] (H69AR cells + 2 uM doxorubicin), the differential viability (reversal) was -5.41% (inactive). The inhibition is -4.53% (inactive) in assay [7] and -2.3% (inactive) in assay [8].
As to `COc1ccccc1CNS(=O)(=O)c1ccc(NC(C)=O)cc1`, the viability is 94.5% in assay [1]; 94.5% (inactive) in assay [3]; 106% (inactive) in assay [4]; 92.9% (inactive) in assay [5]; 101% in assay [6] (setting [9]); 92.9% in assay [6] (setting [10]). Further, the Her2 level in assay [2] was 84% (inactive). In addition, the differential viability (reversal) in assay [6] (H69AR cells + 2 uM doxorubicin) is -7.69% (inactive). Also, the inhibition in assay [7] is -5.73% (inactive); in assay [8] it was 2.22% (inactive).
Take `CCOC(=O)N1CCN(S(=O)(=O)c2cc(C)c(C)cc2C)CC1`: the viability in assay [1] was 96.5%; in assay [3] it was 96.5% (inactive); in assay [4] it was 104% (inactive); in assay [5], 95.3% (inactive); in assay [6] (setting [9]) it was 89.3%; in assay [6] (setting [10]), 95.3%. Also, in assay [2], the Her2 level was 87% (inactive). Also, the differential viability (reversal) in assay [6] (H69AR cells + 2 uM doxorubicin) is 6.04% (inactive). In addition, the inhibition in assay [7] is -4.34% (inactive); in assay [8] it was 2.22% (inactive).
With `COc1cc(OC)c(NC(=O)c2ccco2)cc1Cl`, the viability is 121% in assay [1]; 121% (inactive) in assay [3]; 92.1% (inactive) in assay [4]; 84.7% (inactive) in assay [5]; 96.9% in assay [6] (setting [9]); 84.7% in assay [6] (setting [10]). In addition, the Her2 level in assay [2] is 81.5% (inactive). For the same molecule, the differential viability (reversal) in assay [6] (H69AR cells + 2 uM doxorubicin) is -12.1% (inactive). In addition, the inhibition in assay [7] was -3.95% (inactive); in assay [8], 0% (inactive).
Take `COC(=O)C(O)(CC(=O)c1ccc(OC)cc1)C(F)(F)F` (stereo not given): the viability was 100% in assay [1]; 100% (inactive) in assay [3]; 91.5% (inactive) in assay [4]; 95.9% (inactive) in assay [5]; 95.3% in assay [6] (setting [9]); 95.9% in assay [6] (setting [10]). Moreover, the Her2 level in assay [2] is 98% (inactive). Besides, in assay [6] (H69AR cells + 2 uM doxorubicin), the differential viability (reversal) was 0.63% (inactive). For the same molecule, the inhibition in assay [7] was -1.33% (inactive); in assay [8] it was -5% (inactive).
For `C=CCSC1=C(C#N)C(c2ccccc2OCC)CC(=O)N1` (stereo not given), the viability in assay [1] is 94%; in assay [3], 94% (inactive); in assay [4], 88.3% (inactive); in assay [5], 95.3% (inactive); in assay [6] (setting [9]) it was 91.8%; in assay [6] (setting [10]) it was 95.3%. In assay [2], the Her2 level was 81% (inactive). In assay [6] (H69AR cells + 2 uM doxorubicin), the differential viability (reversal) is 3.58% (inactive). For the same molecule, the figures for the inhibition in assay [7] and in assay [8] were -5.39% (inactive) and 0.5% (inactive), respectively.
For the molecule `Cc1cc(C)nc(Sc2ccc3nnc(C(F)(F)C(F)(F)C(F)(F)F)n3n2)n1`, the viability in assay [1] is 83.5%; in assay [3] it was 83.5% (inactive); in assay [4] it was 99.6% (inactive); in assay [5], 102% (inactive); in assay [6] (setting [9]) it was 87.6%; in assay [6] (setting [10]) it was 102%. For the same molecule, in assay [2], the Her2 level was 86.5% (inactive). Also, in assay [6] (H69AR cells + 2 uM doxorubicin), the differential viability (reversal) was 14.1% (inactive). Besides, the values for the inhibition in assay [7] and in assay [8] were -6.89% (inactive) and 3.93% (inactive), respectively.
Take `COc1ccc(C2CC(C(F)(F)F)n3ncc(C(=O)NCc4cccnc4)c3N2)cc1OC` (stereo not given): the viability in assay [1] was 86.5%; in assay [3], 86.5% (inactive); in assay [4], 94.2% (inactive); in assay [5] it was 91.1% (inactive); in assay [6] (setting [9]), 79.5%; in assay [6] (setting [10]), 91.1%. The Her2 level in assay [2] is 93% (inactive). Further, the differential viability (reversal) in assay [6] (H69AR cells + 2 uM doxorubicin) is 11.6% (inactive). In addition, the inhibition in assay [7] is -4.47% (inactive); in assay [8], 2.33% (inactive).
Take `Cc1cc(=O)n(C)c(=O)n1CCCNc1ccccc1`: the viability in assay [1] was 82%; in assay [3], 82% (inactive); in assay [4], 83.7% (inactive); in assay [5] it was 99.9% (inactive); in assay [6] (setting [9]), 88.5%; in assay [6] (setting [10]), 99.9%. Further, the Her2 level in assay [2] is 115% (inactive). In assay [6] (H69AR cells + 2 uM doxorubicin), the differential viability (reversal) is 11.4% (inactive). The inhibition in assay [7] is 0% (inactive); in assay [8], -5% (inactive).
With `O=C1CSC(c2cn(-c3ccccc3)nc2-c2ccccc2)N1Cc1ccco1` (stereo not given), the viability is 97% in assay [1]; 97% (inactive) in assay [3]; 63.1% (inactive) in assay [4]; 88.3% (inactive) in assay [5]; 70.6% in assay [6] (setting [9]); 88.3% in assay [6] (setting [10]). Further, in assay [2], the Her2 level was 110% (inactive). In assay [6] (H69AR cells + 2 uM doxorubicin), the differential viability (reversal) is 17.7% (inactive). In addition, the inhibition in assay [7] is 0.92% (inactive); in assay [8], 3.55% (inactive).
With `COCC(=O)N(c1ccc(C(C)C)cc1)C1C=CS(=O)(=O)C1` (stereo not given), the viability in assay [1] is 93.5%; in assay [3] it was 93.5% (inactive); in assay [4] it was 78.9% (inactive); in assay [5], 89.6% (inactive); in assay [6] (setting [9]) it was 88.8%; in assay [6] (setting [10]) it was 89.6%. In assay [2], the Her2 level was 80% (inactive). The differential viability (reversal) in assay [6] (H69AR cells + 2 uM doxorubicin) was 0.84% (inactive). Also, the inhibition in assay [7] was -3.08% (inactive); in assay [8], 0.83% (inactive).
Take `CCOC(=O)c1ccc(Oc2nc(SC)nc(N(C)C)n2)cc1`: the viability is 73.5% in assay [1]; 73.5% (inactive) in assay [3]; 85% (inactive) in assay [4]; 107% (inactive) in assay [5]; 105% in assay [6] (setting [9]); 107% in assay [6] (setting [10]). Moreover, the Her2 level in assay [2] is 100% (inactive). In addition, in assay [6] (H69AR cells + 2 uM doxorubicin), the differential viability (reversal) is 2.66% (inactive). The inhibition is -1.54% (inactive) in assay [7] and -8.17% (inactive) in assay [8].
Take `O=C(OCC(=O)N1CCCC1)c1ccccc1OCc1ccccc1`: the viability in assay [1] was 96%; in assay [3], 96% (inactive); in assay [4], 73.2% (inactive); in assay [5], 99.4% (inactive); in assay [6] (setting [9]), 88.3%; in assay [6] (setting [10]) it was 99.4%. Moreover, the Her2 level in assay [2] is 79.5% (inactive). Further, in assay [6] (H69AR cells + 2 uM doxorubicin), the differential viability (reversal) was 11.1% (inactive). Also, the inhibition in assay [7] was -7.7% (inactive); in assay [8], 1.31% (inactive).
As for `c1cn(CC2(Cn3ccnc3)COC2)cn1`, the viability is 103% in assay [1]; 103% (inactive) in assay [3]; 83% (inactive) in assay [4]; 99.7% (inactive) in assay [5]; 87.8% in assay [6] (setting [9]); 99.7% in assay [6] (setting [10]). The Her2 level in assay [2] was 70.5% (inactive). The differential viability (reversal) in assay [6] (H69AR cells + 2 uM doxorubicin) was 12% (inactive). Also, the inhibition in assay [7] was -3.77% (inactive); in assay [8], -0.79% (inactive).
With `CCSc1nnc(NC(=O)C2CCCN(S(=O)(=O)c3cnc[nH]3)C2)s1` (stereo not given), the viability was 105% in assay [1]; 105% (inactive) in assay [3]; 89.9% (inactive) in assay [4]; 91.3% (inactive) in assay [5]; 89.4% in assay [6] (setting [9]); 91.3% in assay [6] (setting [10]). Besides, the Her2 level in assay [2] is 97.5% (inactive). The differential viability (reversal) in assay [6] (H69AR cells + 2 uM doxorubicin) is 1.98% (inactive). The inhibition in assay [7] was -2.27% (inactive); in assay [8] it was 2.83% (inactive).
`CN1/C(=C\C(=O)C(F)F)C(C)(C)c2ccccc21`: the viability is 90% in assay [1]; 90% (inactive) in assay [3]; 99.5% (inactive) in assay [4]; 107% (inactive) in assay [5]; 87.4% in assay [6] (setting [9]); 107% in assay [6] (setting [10]). Further, the Her2 level in assay [2] is 100% (inactive). In addition, the differential viability (reversal) in assay [6] (H69AR cells + 2 uM doxorubicin) was 19.5% (inactive). Also, the inhibition in assay [7] was -0.53% (inactive); in assay [8], 1.77% (inactive).

The values are drawn from PubChem BioAssay.
